According to ChEMBL document CHEMBL5252676, “Dimeric polyphenols to pave the way for new antimalarial drugs” (RSC Med Chem, 2023):
In brackets after ≈: the same amount, converted by molar mass. Several values for one entry are separate records, joined by “and”; a condition that tells them apart may be missing. Identical values can stand only once. Activity calls are given as the source filed them. The calls are words filed in the database; no cut-off is given here.

Tests used:
Plasmodium falciparum [1] = assay: Antiplasmodial activity against chloroquine-resistant Plasmodium falciparum FcB1 assessed as intraerythrocytic growth inhibition; type: functional, organism-based
Procedure, shortened: (§1)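 Asexual intraerythrocytic P. falciparum cultured at 37 °C in RPMI with glucose, hypoxanthine, gentamycin and 10% pooled human A+/O+ serum. DMSO stocks of 5–10 mg mL⁻¹ diluted in RPMI, final DMSO at most 1%. Eight two-fold dilutions tested in three consecutive assays. Growth read as Plasmodium lactate dehydrogenase activity at 650 nm against parasitized RBC (100%) and free RBC (0%). IC50 in triplicate; artemisinin and quinine as controls.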

[2] = Selectivity index, ratio of IC50 for cytotoxicity against HUVEC cells to IC50 for antiplasmodial activity against chloroquine-sensitive Plasmodium falciparum 3D7; type: toxicity, cell-based; conditions: human, read-out: Ratio IC50
Plasmodium berghei [3] = assay: Antiplasmodial activity against Plasmodium berghei NK173 infected in Swiss CD-1 mouse model of malaria assessed as reduction in parasitaemia at 50 mg/kg, po measured after 7 days by giemsa staining based microscopic analysis; type: functional, organism-based; conditions: time 7.0 day
Procedure, shortened: (§2)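 Peters' 4-day suppressive test: female Swiss CD1 mice (10 weeks, 25 ± 2 g), six per group, infected i.p. with P. berghei NK173-parasitized RBC at D1. Dosing 2–3 h post-infection, then daily for 3 days, in 7% Tween 80/3% EtOH in saline. Giemsa thin tail-blood smears (≥500 erythrocytes) at D4 (2 h post-dose) and D7. Inhibition is taken versus vehicle controls.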

[4] = Aqueous solubility of compound assessed as Cmax incubated for 3 days by UV spectrophotometer based shake-flask method; type: physicochemical; conditions: water (aqueous); time 3 day; read-out: Cmax
Procedure, shortened: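 Shake-flask: excess solid stirred overnight in MilliQ water at RT (~25 °C), filtered 0.45 μm, diluted, absorbance read at the λmax from a UV scan. Quantified against a 3-point calibration curve (R² > 0.95). Fresh saturated solutions were made on 3 consecutive days.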

[5] = tested on: Plasmodium vinckei petteri; assay: Antiplasmodial activity against Plasmodium vinckei petteri infected in Swiss mouse model assessed as inhibition of parasite growth administered intraperitoneally for 4 days; type: functional; conditions: 96 h, route ip, time 4 day
Plasmodium falciparum [6] = assay: Antiplasmodial activity against multidrug-resistant Plasmodium falciparum W2 assessed as intraerythrocytic growth inhibition; type: functional, organism-based; procedure, shortened: as §1
[7] = Hemolytic activity in RBC (unknown origin) assessed as hemolysis at 100 ug/ml incubated for 1 hrs by absorbance based microplate reader analysis relative to control; type: toxicity, cell-based, Erythrocyte; conditions: red blood cells, at 100 µg/mL, read-out: Activity
Procedure, shortened: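 Human A⁺/O⁺ RBC, 10% v/v in PBS, exposed to compound at 100 μg mL⁻¹ final (DMSO < 1%), in duplicate, stirred 1 h at RT. Centrifuged, supernatant OD₅₅₀ read. % lysis = (sample − PBS)/(1% Triton X-100 − PBS) × 100.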

[8] = tested on: Plasmodium vinckei petteri; assay: Antiplasmodial activity against Plasmodium vinckei petteri infected in Swiss mouse model assessed as inhibition of parasite growth administered orally for 4 days; type: functional; conditions: 96 h, route po, time 4 day
Plasmodium falciparum [9] = assay: Antiplasmodial activity against chloroquine-sensitive Plasmodium falciparum 3D7 assessed as intraerythrocytic growth inhibition; type: functional, organism-based; procedure, shortened: as §1
[10] = tested on: Plasmodium vinckei petteri; assay: Antiplasmodial activity against Plasmodium vinckei petteri infected in Swiss mouse model assessed as reduction in parasitaemia at 50 mg/kg, ip administered for 4 days; parameters: scale not given: the % may be the effect or the level left; conditions: time 4 day
[11] = Oral bioavailability in human; type: ADME, organism-based; conditions: in vivo
Plasmodium falciparum [12] = assay: Antiplasmodial activity against Plasmodium falciparum 3D7 assessed as inhibition of parasite reduction by Plasmodium lactate dehydrogenase activity
[13] = Cytotoxicity against HUVEC cells assessed as inhibition of cell growth incubated for 48 hrs by fluorescence based assay; type: toxicity; conditions: human
Procedure, shortened: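 HUVEC in EGM-2, at most 10 passages, seeded at 2.5 × 10⁴ cells/well and grown 24 h at 37 °C. Six 2-fold concentrations in triplicate (DMSO max 0.5%) for 48 h. PrestoBlue for 2–3 h, fluorescence 560–590 nm, growth compared with untreated cells. n = 3 separate tests.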

[14] = tested on: Plasmodium vinckei petteri; assay: Antiplasmodial activity against Plasmodium vinckei petteri infected in Swiss mouse model assessed as inhibition of parasite growth at 50 to 100 mg/kg,ip administered for 4 days relative to control; type: functional; parameters: scale not given: the % may be the effect or the level left; conditions: dose 50-100 mg/kg, time 4 day
Plasmodium falciparum [15] = assay: Antiplasmodial activity against Plasmodium falciparum 3D7 assessed as inhibition of parasite reduction by giemsa staining based analysis; type: functional, organism-based
Procedure, shortened: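 3D7 cultures were exposed to compound for 48 h. Parasitaemia was then scored by microscopy as a visual check of parasite burden.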

[16] = Toxicity in zebrafish embryos assessed as reduction in egg hatching measured for 72 hrs; parameters: species or system Danio rerio; conditions: in vivo, dose 10-100 µg/ml
[17] = Toxicity in zebrafish embryo assessed as egg hatching at 100 ug/ml measured for 72 hrs relative to control; type: tissue-based, Danio rerio; conditions: in vivo, at 100 µg/mL
[18] = Selectivity index, ratio of IC50 for antiplasmodial activity against chloroquine-resistant Plasmodium falciparum FcB1 to IC50 for antiplasmodial activity against multidrug-resistant Plasmodium falciparum W2; type: functional
[19] = Toxicity in mouse at 150 mg/kg, ip administered 2 hrs once for 6 hrs and measured for 24 hrs; type: organism-based; conditions: in vivo
Procedure, shortened: (§3)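 Two mice per route (i.p. or p.o.) received 4 increasing doses over 6 h (every 2 h) in Tween 80/EtOH/saline (7/3/90), then were followed for 24 h for health or behavioural problems. Maximal dose is set as 50% of the cumulative dose giving toxicity.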

Plasmodium berghei [20] = assay: Antiplasmodial activity against Plasmodium berghei NK173 infected in Swiss CD-1 mouse model of malaria assessed as reduction in parasitaemia at 50 mg/kg, ip measured after 4 days by giemsa staining based microscopic analysis relative to control; type: functional; parameters: scale not given: the % may be the effect or the level left; conditions: time 4 day; procedure, shortened: as §2
[21] = Toxicity in zebrafish embryos assessed as modified heart rate at 10 to 100 ug/ml measured for 3 days; parameters: species or system Danio rerio; conditions: in vivo, 72 h, dose 10-100 µg/ml, time 3 day
Plasmodium berghei [22] = assay: Antiplasmodial activity against Plasmodium berghei NK173 infected in Swiss CD-1 mouse model of malaria assessed as reduction in parasitaemia at 50 mg/kg, po measured after 4 days by giemsa staining based microscopic analysis relative to control; type: functional; parameters: scale not given: the % may be the effect or the level left; conditions: time 4 day; procedure, shortened: as §2
[23] = Toxicity in zebrafish embryos assessed as reduction in egg hatching at 10 to 100 ug/ml measured 5 days post fertilization; parameters: species or system Danio rerio; conditions: in vivo, 120 h, dose 10-100 µg/ml, time 5 day
[24] = Toxicity in zebrafish embryo assessed as developmental defects at 10 to 100 ug/ml measured 24 hrs post fertilization; parameters: species or system Danio rerio; conditions: in vivo, dose 10-100 µg/ml
[25] = Toxicity in zebrafish embryo assessed as survival at 10 to 100 ug/ml measured 24 hrs post fertilization relative to control; parameters: species or system Danio rerio; conditions: in vivo, at 10 to 100 µg/mL, dose 10-100 µg/ml, read-out: Activity
Procedure, shortened: (§4)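 Zebrafish embryos were synchronized 24 h after collection and kept at 28 °C with chorion intact, 20 per condition in duplicate. They were exposed to 100, 50, 25 or 10 μg mL⁻¹ from 100 mg mL⁻¹ DMSO stocks (final DMSO under 0.1%), with medium renewed daily for 3 days. Aspect, hatching and mortality were followed to 96 hpf against 30 control embryos in water with 0.1% DMSO.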

[26] = Toxicity in zebrafish embryos assessed as reduction in brain size at 10 to 100 ug/ml measured for 3 days; type: tissue-based, Danio rerio; conditions: in vivo, 72 h, dose 10-100 µg/ml, time 3 day
[27] = Toxicity in zebrafish embryos assessed as survival at highest concentration measured for 3 days relative to control; parameters: species or system Danio rerio; conditions: in vivo, time 3 day, read-out: Activity; procedure, shortened: as §4
[28] = Selectivity index, ratio of IC50 for antiplasmodial activity against chloroquine-resistant Plasmodium falciparum FcB1 to IC50 for antiplasmodial activity against chloroquine-sensitive Plasmodium falciparum 3D7; type: functional
[29] = Toxicity in zebrafish embryos assessed as brain misshape at 10 to 100 ug/ml measured for 3 days; type: tissue-based, Danio rerio; conditions: in vivo, 72 h, dose 10-100 µg/ml, time 3 day
[30] = Toxicity in mouse at 200 mg/kg, po administered 2 hrs once for 6 hrs and measured for 24 hrs; type: organism-based; conditions: in vivo; procedure, shortened: as §3
[31] = Toxicity in zebrafish embryos assessed as egg hatching at 10 to 100 ug/ml measured for 72 hrs relative to control; type: tissue-based, Danio rerio; conditions: in vivo, at 10 to 100 µg/mL, dose 10-100 µg/ml
[32] = Cytotoxicity against HUVEC confluent cells assessed as inhibition of cell growth incubated for 48 hrs by fluorescence based assay; type: toxicity; conditions: human
Procedure, shortened: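 Confluent HUVEC: plates seeded 3 days before treatment, then exposed to six 2-fold concentrations for 48 h. PrestoBlue fluorescence read-out (560–590 nm), compared with untreated cells.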

Structure (SMILES) | IC50 (Plasmodium falciparum [1]) [µM] | selectivity ratio [2] | solubility thermodynamic at 72 h [4] [µM] | IC50 (Plasmodium falciparum [6]) [µM] | hemolysis at 1 h, 100 ug/ml [7] [%] | IC50 (Plasmodium falciparum [9]) [µM] | IC50 at 48 h [13] [µM] | Activity [21] | Activity [24] | survival at 24 h [25] [%] | Activity [26] | survival at 72 h [27] [%] | Activity [29] | also measured
O=c1oc2c(O)c(O)cc3c(=O)oc4c(O)c(O)cc1c4c23 [ELLAGIC ACID] | 7.5 | > 59 | 18 (≈ 5.44 µg/mL) | 8.9 | < 1 | 2.8 | > 165 |  |  |  |  |  |  | Activity (Plasmodium berghei [3]): inactive; ED50 [5]: < 1 mg/kg; ED50 [8]: > 100 mg/kg; Activity [10]: 100%; bioavailability [11]: 1%; IC50 (Plasmodium falciparum [12]): 2.8 µM; Activity [14]: 100%
O=C(O)c1cc(O)c(O)c(O)c1 [GALLIC ACID] |  | > 4 | 70000 (≈ 11900 µg/mL) |  | < 1 | 68 | > 294 |  |  |  |  |  |  | IC50 (Plasmodium falciparum [15]): > 10 µM and 68 µM
O=C(NCCCNC(=O)c1cc(O)c(O)c(O)c1)c1cc(O)c(O)c(O)c1 | 26 | 28 | 610 (≈ 231 µg/mL) | 12 | < 1 | 9.9 | 130 | Non-Toxic | Non-Toxic | > 95 | Non-Toxic | > 90 | Non-Toxic | Activity [16]: Dose-Dependent Effect; Activity [17]: 20%; Ratio IC50 [18]: 2; Activity [19]: Non-Toxic; Activity (Plasmodium berghei [20]): 66%; Activity (Plasmodium berghei [22]): 54%; Activity [23]: Toxic; Ratio IC50 [28]: 2; Activity [30]: Non-Toxic
O=C(OCCCOC(=O)c1cc(O)c(OCc2ccccc2)c(O)c1)c1cc(O)c(OCc2ccccc2)c(O)c1 | 1.7 | 8 | 26 (≈ 14.6 µg/mL) | 1.9 | < 1 | 1.8 | 14 | Non-Toxic | Non-Toxic | > 95 | Non-Toxic | > 90 | Non-Toxic | Activity [31]: 100%; IC50 at 48 h [32]: 12.1 µM
